An excerpt weighted towards active compounds, which were near 1.8% of everything screened.
CAL PDZ FP-1 – inhibitors of human CAL PDZ peptide binding; Q9HD26; inhibition, % at 24.9 µM; purified CAL PDZ, TMR-peptide fluorescence polarization, 1 h; 300,000 compounds, 0.92% hits;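 active = mean inhibition of at least 30% with at least half of replicates also reaching 30%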
ARNT-TACC3 inh – disruptors of human ARNT/TACC3 interaction; inhibition, % at 9.99 µM; AlphaScreen His-ARNT PAS-B/GST-TACC3 binding, luminescence; TACC3 fragment carries E629A point mutation; 390,000 compounds, 0.66% hits; Q9Y6A5;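 active = mean inhibition of replicates at least 50% and at least half of replicates each reaching 50%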
DDE Tn6 FP inh – inhibitors of Tn6 peptide binding to human fibrin DD(E); P02675; Fibrin DD(E) TRITC-Tn6 fluorescence polarization displacement; inhibition, % at 8.3 µM; 370,000 compounds, 0.21% hits;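 active = inhibition above a per-campaign cutoff: mean of compounds within control limits plus 3 SD, cut at about 15% in these data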
Target sequence (P02675 whole entry, looked up): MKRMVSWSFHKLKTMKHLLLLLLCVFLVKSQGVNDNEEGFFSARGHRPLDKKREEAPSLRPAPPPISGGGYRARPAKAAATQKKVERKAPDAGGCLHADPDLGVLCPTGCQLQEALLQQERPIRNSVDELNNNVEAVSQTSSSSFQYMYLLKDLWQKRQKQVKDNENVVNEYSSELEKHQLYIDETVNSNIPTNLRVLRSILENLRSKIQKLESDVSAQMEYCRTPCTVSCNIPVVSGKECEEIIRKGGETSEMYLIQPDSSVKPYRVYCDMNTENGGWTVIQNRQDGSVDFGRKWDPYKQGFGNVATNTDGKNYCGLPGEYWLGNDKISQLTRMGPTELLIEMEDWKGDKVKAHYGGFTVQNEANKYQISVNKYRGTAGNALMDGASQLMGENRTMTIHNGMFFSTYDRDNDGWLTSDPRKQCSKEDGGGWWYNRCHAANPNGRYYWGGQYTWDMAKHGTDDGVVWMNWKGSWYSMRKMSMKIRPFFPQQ
GRK2 aptamer HTS – inhibitors of human GRK2 displacing RNA aptamer | 330,000 compounds, 0.59% hits | P25098 | inhibition of aptamer binding, % at 10 µM | bead flow cytometry, FAM-aptamer displacement from GRK2 | AID 488847;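 active = inhibition of aptamer binding above 40%, roughly 3 SD of noise, on plates passing a quality check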;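 also: median bead fluorescence of bound FAM aptamer so fluorescent compounds give negative values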
CAL PDZ FP-2 – human CAL PDZ-peptide interaction inhibition; Q9HD26; purified CAL PDZ, TMR-peptide fluorescence polarization, 1 h; inhibition, % at 20 µM; 330,000 compounds, 0.02% hits;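 active = highest replicate inhibition of at least 40%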
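material = purified tagged CAL PDZ domain construct (CerCALP) | buffer or medium = sodium phosphate/NaCl buffer pH 7.4 with TCEP, IgG, Thesit | reagent = TMR-labelled reporter peptide T*-PRC34 bound in PDZ groove | incubation = 1 h room-temperature incubation prior to read | measured by = fluorescence polarization (mP) | evaluation = percent inhibition from loss of millipolarization | control set = unlabelled peptide and DMSO controls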
Tn7 DDE FP – DD(E)-Tn7 binding inhibition, primary FP screen | FP displacement of FITC-Tn7 peptide from fibrin DD(E); 0% = median of compound wells per plate | 370,000 compounds, 0.13% hits | AID 720508 | inhibition, % at 8.3 µM;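 active = inhibition above the mean of compounds falling within the control limits plus 3 SD of them, cut at about 14% in these data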
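Assay system: Fibrin-DD(E) protein isolated from polymerized human fibrin clots; read-out basis: percent inhibition; medium: Tris/NaCl/CaCl2 buffer, pH 7.8; signal: FP measurement; incubation: 10 min plus 3 h, room temperature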
AlphaScreen ctr – interferes with AlphaScreen signal, flagging false ARNT-TACC3 hits. AID 651705. shares compounds with ARNT-TACC3 inh. His-ARNT PASB-GST AlphaScreen artifact counter-screen, luminescence. AC50, µM (highest dose often 68 µM). 1,200 compounds, 50% hits;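 active = every separate test run was called active for a drop in luminescence, with AC50 within twice the top valid dose, actives reach about 71 µM in these data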
Numbers stand for hits.

Screening CNC[C@H]1Oc2ccc(NC(=O)Nc3cccc4ccccc34)cc2C(=O)N([C@H](C)CO)C[C@@H]1C returned ARNT-TACC3 inh inactive.
COc1ccc(CN(C)C(=O)c2cccc(S(=O)(=O)N3CCN(c4ccccc4)CC3)c2)c(OC)c1OC was read as ARNT-TACC3 inh inactive, DDE Tn6 FP inh inactive, GRK2 aptamer HTS inactive, CAL PDZ FP-2 inactive and Tn7 DDE FP inactive.
Screening CN1CCN(C(=O)c2cccc(-c3cc(O)c4ncccc4c3)c2)CC1 returned CAL PDZ FP-1 inactive, ARNT-TACC3 inh 75, DDE Tn6 FP inh inactive, GRK2 aptamer HTS inactive, CAL PDZ FP-2 inactive, Tn7 DDE FP inactive and AlphaScreen ctr 17µM.
COc1ccccc1-n1ccnc1SCC(=O)NC1CCCC1 was read as CAL PDZ FP-1 inactive, ARNT-TACC3 inh inactive, DDE Tn6 FP inh inactive, GRK2 aptamer HTS inactive, CAL PDZ FP-2 inactive and Tn7 DDE FP inactive.
Screening O=C(c1ccccn1)N1CC[C@@H]2[C@@H](CO)Nc3ccc(C#Cc4cccnc4)cc3[C@@H]21 returned ARNT-TACC3 inh inactive.
Screening C[C@H](CO)N1C[C@H](C)[C@H](CN(C)S(=O)(=O)c2ccc(-c3ccccc3)cc2)OCc2cnnn2CCCC1=O returned ARNT-TACC3 inh inactive.
`O=C(N/N=C/c1cccc2nccnc12)c1ccccc1O` gave ARNT-TACC3 inh 59, DDE Tn6 FP inh inactive, GRK2 aptamer HTS inactive, CAL PDZ FP-2 inactive, Tn7 DDE FP inactive and AlphaScreen ctr 30µM.
`Oc1cccc(CN2CCOCC2)c1O` gave CAL PDZ FP-1 inactive, ARNT-TACC3 inh 15, DDE Tn6 FP inh inactive, CAL PDZ FP-2 inactive, Tn7 DDE FP inactive and AlphaScreen ctr inactive.
`Cc1ccc(CNC(=O)CCn2cc(-c3ccc(F)cc3)nc2-c2ccncc2)cc1` gave CAL PDZ FP-1 inactive, ARNT-TACC3 inh inactive, DDE Tn6 FP inh inactive, GRK2 aptamer HTS inactive, CAL PDZ FP-2 inactive and Tn7 DDE FP inactive.
`Cn1c2ccc(F)cc2c2nnc(SCC(=O)Nc3cccc(O)c3)nc21` gave CAL PDZ FP-1 inactive, ARNT-TACC3 inh inactive, DDE Tn6 FP inh inactive, GRK2 aptamer HTS inactive and Tn7 DDE FP inactive.
Screening CN1CCN(/N=C/c2nc(-c3ccccc3Cl)n3ccccc23)CC1 returned CAL PDZ FP-1 inactive, ARNT-TACC3 inh 35, DDE Tn6 FP inh inactive, GRK2 aptamer HTS inactive, CAL PDZ FP-2 inactive, Tn7 DDE FP inactive and AlphaScreen ctr inactive.
O=C(N/N=C/C=C/c1ccccc1)c1ccccn1 was read as CAL PDZ FP-1 inactive, ARNT-TACC3 inh inactive, DDE Tn6 FP inh inactive, GRK2 aptamer HTS inactive, CAL PDZ FP-2 inactive and Tn7 DDE FP inactive.
For CC(=O)Nc1cccc(NC(=O)CSc2ccc(-c3ccccn3)nn2)c1 the results were CAL PDZ FP-1 inactive, ARNT-TACC3 inh 58, DDE Tn6 FP inh inactive, GRK2 aptamer HTS inactive, CAL PDZ FP-2 inactive, Tn7 DDE FP inactive and AlphaScreen ctr 14µM.
For C[C@H]1CCCCO[C@H](CN(C)Cc2ccc(C(F)(F)F)cc2)[C@@H](C)CN([C@@H](C)CO)C(=O)c2cc(NC(=O)CCC(F)(F)F)ccc2O1 the results were ARNT-TACC3 inh inactive.
Cc1ccccc1S(=O)(=O)N1C[C@@H](O)COC[C@H]2O[C@@H](CC(=O)N3CCN(C)CC3)CC[C@@H]21 was read as ARNT-TACC3 inh inactive.
`CO[C@H]1CN(C)C(=O)c2cc(NC(=O)NC3CCCCC3)ccc2OC[C@H](C)N(CC2CC2)C[C@@H]1C` gave ARNT-TACC3 inh 57 and AlphaScreen ctr inactive.
O=C(COC(=O)C1CC2CCCC(C1)C2=O)NC1CCCCC1 (stereo not drawn) was read as CAL PDZ FP-1 inactive, ARNT-TACC3 inh inactive, DDE Tn6 FP inh inactive, GRK2 aptamer HTS inactive, CAL PDZ FP-2 inactive and Tn7 DDE FP inactive.
